Laboratory results as given in PubChem BioAssay.
Records with an inconclusive call do not appear.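 The calls were made as follows, unless noted: active = viability increase at or above a cutoff of the median across tested compounds plus 3 SD (cut at about 8.5% in these data, passing the limit was not always enough); inconclusive = some gains above the cutoff, reason not given; inactive = the rest.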

Tests used:
[1] = OD615 S. cerevisiae growth inhibition, permissive medium, pilot counter-assay, permissive growth control for S. cerevisiae lifespan shortening project (AID 705;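 active = growth inhibition above 25% in both replicates, a cutoff set 3 SD above the mean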); details: OD615, 24 h, at 10 µM, hits give high values
Method in brief: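 assay system = Saccharomyces cerevisiae strain carrying genetically modified DeaD replicative-lifespan system | medium = SC raffinose/galactose permissive medium | dosing = 10 µM single dose, 0.25% DMSO | schedule = 24 h compound exposure at 30 °C after 4 h pre-growth | measured by = OD at 615 nm | read-out basis = growth inhibition from lowered OD615 after 24 h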

[2] = Restrictive medium S. cerevisiae growth inhibition, OD615, pilot screen of yeast lifespan reduction project, restrictive growth control (AID 706;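 active = growth inhibition above a set limit, 3 SD over mean compound inhibition, in both replicates, cut at about 43% in these data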;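 also: modified DeaD lifespan yeast strain shifted to restrictive glucose medium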); details: OD615, 48 h, at 10 µM, hits give high values
Method in brief: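 Buffer or medium: CSMM-D glucose medium. Material: genetically modified Saccharomyces cerevisiae, DeaD replicative lifespan assay strain. Times: 48 h compound exposure at 30 °C. Measured by: optical density at 615 nm.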

[3] = viability gain of MRP-1-high H69AR cells under doxorubicin, pilot screen, MRP-1 activator project, CellTiter-Glo, duplicate (AID 807); details: H69AR viability with doxorubicin, CellTiter-Glo luminescence; at 10 µM; hits give high values;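 also: compound pretreatment 18-22 h then 72 h combined with doxorubicin; 0% = doxorubicin alone and 100% = vehicle without doxorubicin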
[4] = growth suppression of beta-catenin knockout HCT116, pilot screen, human colon tumor cells (AID 823;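 active = cell viability at or below a set limit in both duplicate runs, the limit being the all-compound median minus 4 SD, cut at about 23% in these data, passing the limit was not always enough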;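 also: 0% = wells killed by 20 µM Hyamine and 100% = untreated DMSO cell wells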); details: CellTiter-Glo, 60 h, at 10 µM, hits give low values
[5] = growth suppression of PTEN-deleted HCT116, pilot screen, cell-based, HCT116 clonal line, CellTiter-Glo (AID 824;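 active = viability at or below 27.92% in each of two runs, the all-compound median minus 4 SD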;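 also: 0% = 20 µM Hyamine control and 100% = vehicle cell control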); details: 60 h, at 10 µM, hits give low values
[6] = inhibitors of the yeast RAM network, pilot screen, dse1pr::URA3 reporter, 5-FOA selection (AID 869;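 active = inhibition over a set limit, the all-compound mean plus 3 SD, in both replicate runs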;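 also: 0% = DMSO wells with no growth and 100% = 10 µM 1-NA-PP1 with full growth; RAM network block rescues cells from 5-FOA so hits raise OD615 growth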); details: S. cerevisiae dse1pr::URA3 5-FOA growth, OD615, 2 d; at 10 µM; hits give high values; strain carries analog-sensitive mutant Cbk1 kinase
[7] = RAM signaling pathway blockade in yeast – S. cerevisiae, Pdr1DBD-CYC8 efflux-inhibited sensitized strain, primary screen (AID 1298;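 active = RAM network inhibition above 8.4% in each of two replicates, 3 SD over the compound average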;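 also: 0% = DMSO untreated cells without growth and 100% = 10 µM 1-NA-PP1 full growth; higher means more yeast growth rescued from 5-FOA killing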); details: S. cerevisiae cbk1-as DSE1-URA3 strain, 5-FOA growth OD615, 2 d; at 50 µM; hits give high values

O=C1c2ccccc2C(=O)N1CCC(=O)N1CCCc2ccccc21
inactive: growth inhibition [1] -19.9% | growth inhibition [2] -13.7% | viability increase [3] -0.26% | viability [4] 93.8% | viability [5] 96.8% | inhibition [6] 2.32% | RAM network inhibition [7] 7.36%

COCCN1C(=O)c2ccccc2C(C(=O)NCCN(C)C)C1c1ccc(F)cc1 (configuration not stated)
inactive: growth inhibition [1] -15% | growth inhibition [2] -19.9% | viability increase [3] -1.59% | viability [4] 92.1% | viability [5] 98.4% | inhibition [6] 1.89% | RAM network inhibition [7] 2.13%

CCCc1ncc(C(O)c2cccc(OC)c2OC)n1C (configuration not stated)
inactive: growth inhibition [1] -11% | growth inhibition [2] -23% | viability increase [3] -2.63% | viability [4] 95.9% | viability [5] 94.4% | inhibition [6] 0.71% | RAM network inhibition [7] 1.45%

O=C1CCCCCN1Cc1nnc(SCc2nc3ccccc3s2)n1-c1ccccn1
inactive: growth inhibition [1] -3.83% | growth inhibition [2] 19.8% | viability increase [3] -3.45% | viability [4] 91.7% | viability [5] 95% | inhibition [6] 1.07% | RAM network inhibition [7] 2.7%

CCC(=O)N1CCc2cc(Br)cc(S(=O)(=O)N3CCN(C(=O)c4ccco4)CC3)c21
inactive: growth inhibition [1] -4.72% | growth inhibition [2] -21.7% | viability increase [3] -1.56% | viability [4] 91.6% | viability [5] 95.4% | inhibition [6] 2.48% | RAM network inhibition [7] 1.88%

COc1cccc(CNC(=O)Cn2cc3c(n2)CCCCC3)c1
inactive: growth inhibition [1] -12.5% | growth inhibition [2] -19.7% | viability increase [3] -1.29% | viability [4] 92.3% | viability [5] 85.9% | inhibition [6] 1.56% | RAM network inhibition [7] 1.81%

COc1ccccc1NC(=O)CSc1nnc(C)o1
inactive: growth inhibition [1] -7.09% | growth inhibition [2] -9.04% | viability increase [3] -1.19% | viability [4] 101% | viability [5] 102% | inhibition [6] 2.02% | RAM network inhibition [7] 2.69%

Cc1cc2cc(CNC(=O)c3ccc(Br)o3)ccc2[nH]1
inactive: growth inhibition [1] -6.49% | growth inhibition [2] -9.17% | viability increase [3] -1.33% | viability [4] 86.5% | viability [5] 85.1% | inhibition [6] 3.64% | RAM network inhibition [7] 8.22%

CCC(=O)Nc1ccccc1C(=O)N1CCN(Cc2ccccc2)CC1
inactive: growth inhibition [1] 2.08% | growth inhibition [2] 3.03% | viability increase [3] -1.2% | viability [4] 99.8% | viability [5] 99.7% | inhibition [6] 1.6% | RAM network inhibition [7] 3.32%

O=C(O)CSC1c2ccccc2C(=O)N1Cc1ccccc1 (configuration not stated)
inactive: growth inhibition [1] -13.6% | growth inhibition [2] -2.05% | viability increase [3] 2.07% | viability [4] 94.4% | viability [5] 93.7% | inhibition [6] 0.06% | RAM network inhibition [7] 0.3%

CC(=O)Nc1c2c(nn1-c1cccc(Cl)c1)CS(=O)C2 (configuration not stated)
inactive: growth inhibition [1] 3.89% | growth inhibition [2] -5.49% | viability increase [3] -0.33% | viability [4] 94.1% | viability [5] 100% | inhibition [6] 1.38% | RAM network inhibition [7] 0.11%

c1ccc(COc2nsnc2N2CCOCC2)cc1
inactive: growth inhibition [1] 6.21% | growth inhibition [2] 13.8% | viability increase [3] -1.67% | viability [4] 107% | viability [5] 86.5% | inhibition [6] 0.145% | RAM network inhibition [7] 1.41%

Cc1ccccc1N1C(=O)C(Cl)=C(N2CCN(c3ccccc3)CC2)C1=O
inactive: growth inhibition [1] -5.42% | growth inhibition [2] -12.1% | viability increase [3] -2.29% | viability [4] 101% | viability [5] 109% | inhibition [6] 0.515% | RAM network inhibition [7] 1.87%

CCOC(=O)c1cccc(NC(=O)C2CCCN2S(=O)(=O)c2cccc3cccnc23)c1 (configuration not stated)
inactive: growth inhibition [1] -9.1% | growth inhibition [2] -2.39% | viability increase [3] -3.02% | viability [4] 92% | viability [5] 89.8% | inhibition [6] 1.41% | RAM network inhibition [7] -1.53%

CC(C)(Oc1ccc(Cl)cc1)C(=O)Nc1cccnc1
inactive: growth inhibition [1] -4.86% | growth inhibition [2] -6.65% | viability increase [3] -3.43% | viability [4] 92.6% | viability [5] 83.1% | inhibition [6] 0.405% | RAM network inhibition [7] 1.94%

O=C(NCCCN1CCN(c2ccccc2F)CC1)C1CCC(=O)N1C1CCCC1 (configuration not stated)
inactive: growth inhibition [1] -13% | growth inhibition [2] -1.25% | viability increase [3] -2.46% | viability [4] 102% | viability [5] 93.6% | inhibition [6] 1.08% | RAM network inhibition [7] 5.85%

CC1CCN(C(=O)c2cc(-c3ccccc3O)on2)CC1
inactive: growth inhibition [1] -10.2% | growth inhibition [2] 9.11% | viability increase [3] -0.44% | viability [4] 108% | viability [5] 91.5% | inhibition [6] 0.335% | RAM network inhibition [7] -2.14%

COc1cc(C(c2sc3nc(C)nn3c2O)N2CC(C)OC(C)C2)cc(OC)c1OC (configuration not stated)
inactive: growth inhibition [1] -0.68% | growth inhibition [2] -4.15% | viability increase [3] -2.37% | viability [4] 93.6% | viability [5] 90.1% | inhibition [6] 0.73% | RAM network inhibition [7] 2.94%

CCOc1ccc(NC(=O)CCS(=O)(=O)c2cccc3nsnc23)cc1
inactive: growth inhibition [1] -1.9% | growth inhibition [2] -3.6% | viability increase [3] -3.08% | viability [4] 101% | viability [5] 93.7% | inhibition [6] 1.31% | RAM network inhibition [7] 2.36%

Cc1n[nH]c(C)c1S(=O)(=O)N(CC(=O)Nc1ccc2c(c1)OCCO2)c1ccc(C(C)C)cc1
inactive: growth inhibition [1] 2.8% | growth inhibition [2] 2.67% | viability increase [3] -5.15% | viability [4] 68.1% | viability [5] 63% | inhibition [6] -0.49% | RAM network inhibition [7] 3.78%

Cc1ccc(S(=O)(=O)N2CCN(Cc3ccccc3C(F)(F)F)CC2)cc1
inactive: growth inhibition [1] -12.5% | growth inhibition [2] -27.7% | viability increase [3] -1.45% | viability [4] 78% | viability [5] 82.8% | inhibition [6] 0.92% | RAM network inhibition [7] 3.06%

O=C(Cn1ncc2c(=O)oc3ccccc3c21)N(Cc1ccco1)C1CCCCC1
inactive: growth inhibition [1] -4.29% | growth inhibition [2] -1.01% | viability increase [3] -4.59% | viability [4] 92.5% | viability [5] 94.6% | inhibition [6] 2.71% | RAM network inhibition [7] 5.12%

Cc1cc(Nc2cccc(F)c2)n2nc(C)nc2n1
inactive: growth inhibition [1] -13.6% | growth inhibition [2] -7.6% | viability increase [3] -2.42% | viability [4] 101% | viability [5] 94.4% | inhibition [6] 1.08% | RAM network inhibition [7] 5.28%

O=C(CCSc1ccccc1)Nc1nnc(-c2ccccc2)o1
inactive: growth inhibition [1] -0.38% | growth inhibition [2] 3.81% | viability increase [3] -3.73% | viability [4] 98.9% | viability [5] 103% | inhibition [6] 0.27% | RAM network inhibition [7] 2.5%

CCOc1ccc(NC(=O)N(C2CCCCC2)C2CCN(C(C)=O)CC2)cc1
inactive: growth inhibition [1] -8.37% | growth inhibition [2] 6.87% | viability increase [3] -0.8% | viability [4] 102% | viability [5] 100% | inhibition [6] 0.795% | RAM network inhibition [7] 3.05%

C=CCn1c(CCCNC(=O)C(C)(C)C)nc2ccccc21
inactive: growth inhibition [1] -10.7% | growth inhibition [2] -20.9% | viability increase [3] -1.33% | viability [4] 99.7% | viability [5] 96.1% | inhibition [6] 0.295% | RAM network inhibition [7] 5.54%

Cc1nn(C)c(C)c1S(=O)(=O)N(CC(=O)Nc1nccs1)c1ccc(C(C)C)cc1
inactive: growth inhibition [1] -0.91% | growth inhibition [2] -7.29% | viability increase [3] -4.04% | viability [4] 99% | viability [5] 90.5% | inhibition [6] 2.3% | RAM network inhibition [7] 2.72%

O=C(Nc1nccs1)C12CC3CC(C1)CC(C(=O)Nc1nccs1)(C3)C2
inactive: growth inhibition [1] 1.86% | growth inhibition [2] 28.3% | viability increase [3] -2.85% | viability [4] 75.3% | viability [5] 78.7% | inhibition [6] 1.25% | RAM network inhibition [7] 2.5%

COc1ccc(O)c(C(=O)c2cnn(C(=O)c3cc(C)oc3C)c2)c1
inactive: growth inhibition [1] -9.76% | growth inhibition [2] -11.3% | viability increase [3] -1.89% | viability [4] 97.2% | viability [5] 88.7% | inhibition [6] 2.02% | RAM network inhibition [7] 1.5%

CCn1c(SCC(=O)Nc2ccccc2C(=O)OC)nc2c1c(=O)n(C)c(=O)n2C
inactive: growth inhibition [1] -6.03% | growth inhibition [2] -4.93% | viability increase [3] -3.55% | viability [4] 92% | viability [5] 86.6% | inhibition [6] 3.68% | RAM network inhibition [7] 5.2%

O=C(NC1CCN(Cc2ccccc2)CC1)C1CCCN(c2nnc(-n3cccc3)s2)C1 (configuration not stated)
inactive: growth inhibition [1] -4.03% | growth inhibition [2] 11.1% | viability increase [3] -4.97% | viability [4] 93.1% | viability [5] 84.5% | inhibition [6] 0.085% | RAM network inhibition [7] 0.11%

CC(=O)COC(=O)c1cccc(N2C(=O)C3C4C=CC(C4)C3C2=O)c1 (configuration not stated)
inactive: growth inhibition [1] -0.62% | growth inhibition [2] 8.06% | viability increase [3] -1.07% | viability [4] 105% | viability [5] 93.5% | inhibition [6] 1.27% | RAM network inhibition [7] 0.67%

C=CCOc1ccc(/C(O)=C2/C(=O)C(=O)N(CCCn3ccnc3)C2c2cccs2)cc1 (configuration not stated)
inactive: growth inhibition [1] -13.8% | growth inhibition [2] 0.445% | viability increase [3] 1.46% | viability [4] 95.2% | viability [5] 98.6% | inhibition [6] -0.285% | RAM network inhibition [7] 1.02%

O=C(NCCN1CCOCC1)c1ccc2c(c1)N(Cc1ccc(F)cc1)C(=O)CS2
inactive: growth inhibition [1] -16.1% | growth inhibition [2] -8.1% | viability increase [3] 3.02% | viability [4] 92.5% | viability [5] 88.9% | inhibition [6] 0.08% | RAM network inhibition [7] 0.11%

Cc1ccc(NC(=O)NCCN2C(=O)C3C4C=CC(C4)C3C2=O)cc1 (configuration not stated)
inactive: growth inhibition [1] -8.32% | growth inhibition [2] 10.9% | viability increase [3] -0.07% | viability [4] 98% | viability [5] 102% | inhibition [6] 0.865% | RAM network inhibition [7] 1.04%

COC(=O)c1ccccc1NC(NC(=O)c1ccco1)C(=O)c1ccc(C)cc1 (configuration not stated)
inactive: growth inhibition [1] -0.235% | growth inhibition [2] -5.5% | viability increase [3] -4.41% | viability [4] 79% | viability [5] 70.3% | inhibition [6] 4.25% | RAM network inhibition [7] 7.66%
